From PubChem
Rows were chosen to be rich in hits. Some 3.7% of all compounds tested hit in one or more screens of this group.
KCNK3 block: human KCNK3 channel inhibition, primary screen; B-score at 10 µM; O14649; 0.84% of 340,000 active; AID 602410; CHO-KCNK3 thallium flux, FluxOR fluorescence; stronger effect = lower value;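 active = B-score under library mean minus 4 SD, starting fluorescence ratio at most library mean plus 5 SD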;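 note: more negative B-score means stronger inhibition of thallium flux through KCNK3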
KCNQ1 act: potentiators or activators of human KCNQ1 potassium channel | P51787 | CHO-K1 KCNQ1, thallium flux FluxOR fluorescence; stronger effect = higher value | B-score at 10 µM | 0.35% of 310,000 active;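 active = fluorescence ratio B-score, a plate-corrected score, at least three library SD, with initial intensity B-score within 5 SD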
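Doses: Single concentration per compound, DMSO matched to controls | Test system: KCNQ1-transfected CHO-K1 cells | Timing: 90 min dye loading and 20 min compound exposure, both at room temperature | Measured by: Kinetic FluxOR thallium fluorescence, 10-s 1-Hz baseline, 110-s post-stimulus read | Medium: Assay buffer with matched DMSO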
Kir21 block: Kir2.1 (mouse) channel inhibition | P35561 | HEK293-Kir2.1, FluxOR thallium flux fluorescence; stronger effect = lower value | B-score at 10 µM | 0.85% of 310,000 active | AID 1672;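 active = fluorescence ratio B-score at or below minus 3 SD of library scores, with starting-brightness B-score within 2 SD, cut at about -4.2 in these data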;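 note: channel flux triggered by added potassium and thallium sulfate stimulus; B-score of peak minus minimum fluorescence over baseline after thallium stimulus; more negative B-score means stronger Kir2.1 block with less thallium influx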
hERG rescue: hERG (human) protection from proarrhythmic block. Q12809. CHO-hERG, FluxOR thallium flux, dofetilide IC70 present. activation (rescue from dofetilide block), less the hit threshold, % at 10 µM. 0.51% of 310,000 active;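 active = activation above the mean of controls blocked by dofetilide plus 5 SD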;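 note: thallium influx through hERG after potassium depolarization seen as dye fluorescence rise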
KCNK9 block: human KCNK9 channel inhibition | Q9NPC2 | 1.2% of 310,000 active | B-score at 10 µM | AID 488922 | HEK293 KCNK9, FluxOR thallium flux fluorescence; stronger effect = lower value;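 active = ratio B-score over 3 SD below the library mean, with starting fluorescence within 5 SD of its mean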;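 note: negative B-score means less thallium flux so channel inhibition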
KCNQ1 block: human KCNQ1 channel inhibition; P51787; CHO-K1 KCNQ1, FluxOR thallium flux fluorescence; stronger effect = higher value; B-score at 10 µM; 1.3% of 310,000 active; AID 2642;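 active = compounds whose thallium flux B-score, printed positive for inhibition, exceeds three library SD while starting fluorescence stays within three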;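 note: channel opened by potassium depolarization with thallium stimulus after 20 min compound exposure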
KCNK9 inh conf: confirmation of human KCNK9 potassium channel inhibitors; shares compounds with KCNK9 block; HEK293 KCNK9 cells, FluxOR thallium flux fluorescence; inhibition, % at 10 µM; 43% of 4,900 active; AID 492992;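 active = thallium signal inhibited by more than 5 SD of the compound-free buffer control wells, on both duplicate plates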;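 note: 0% = assay buffer control wells without compound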
Kir2-1 spec: mouse Kir2.1 off-target activity of KCNK9 modulators; shares compounds with KCNK9 block; Kir2.1 cells, FluxOR thallium flux fluorescence; inhibition, % at 10 µM; 4% of 4,900 active; AID 492993;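 active = thallium signal drop more than 5 SD beyond the mean of the no-compound control wells, seen in both duplicate plates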;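 note: signal is fluorescence rise after thallium addition divided by baseline fluorescence; plate controls were assay buffer only for no effect and full block by chlorpromazine control for full effect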
KCNK9 uninduced: second check of KCNK9 modulator effects in non-induced HEK293 cells | shares compounds with KCNK9 block | FluxOR thallium flux | inhibition, % at 10 µM | 40% of 4,900 active;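 active = thallium signal drop beyond 5 SD of the untreated control mean, on both duplicate plates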;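 note: plate controls were buffer only IC0 wells for no effect and SID17386958 at its maximal inhibitory level for full effect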
* = called active by the depositor; i = inactive; . = not tested or not shown.

SMILES | KCNK3 block | KCNQ1 act | Kir21 block | hERG rescue | KCNK9 block | KCNQ1 block | KCNK9 inh conf | Kir2-1 spec | KCNK9 uninduced
COc1ccc(-c2nc(C(=O)NCC3CCCO3)cc3c2[nH]c2ccccc23)cc1 (stereo not drawn) | i | i | 1.5 | -9 | i | i | . | . | .
Cc1cccc2nc3ccccc3cc12 | i | i | -1.8 | -6 | i | i | . | . | .
Cc1ccc2oc(C(=O)Nc3cc(C)on3)c(C)c2c1 | i | . | . | . | . | . | . | . | .
COc1cc2cc(C(=O)N3CCC(Cc4ccccc4)CC3)[nH]c2cc1OC | i | i | 0.41 | 0 | i | i | . | . | .
O=C(COC(=O)CCC(=O)c1ccc(F)cc1)Nc1cccc(S(=O)(=O)N2CCCC2)c1 | i | i | 1.5 | -12 | i | i | i | i | i
CCOc1ccccc1N1CCN(C(=S)NC(=O)C23CC4CC(CC(C4)C2)C3)CC1 | i | i | -0.45 | -6 | i | i | . | . | .
Fc1ccc(-n2cc(-c3ccccc3)c3c(NN4CCOCC4)ncnc32)cc1 | i | i | 0.45 | -17 | i | i | . | . | .
CC1CC(C)CN(c2ccc(C(=O)NCc3ccc4c(c3)OCO4)cc2[N+](=O)[O-])C1 (stereo not drawn) | i | i | 0.65 | -4 | -8.5* | i | 43%* | i | i
CC(C)(C)c1cc(-c2csc(Nc3ccccc3)[n+]2Cc2ccc(C(=O)O)cc2)cc(C(C)(C)C)c1O | i | 15* | -4 | -10 | i | i | i | i | i
COc1cccc(C(=O)Nc2ccc(-n3nncc3C(C)(C)C)cc2)c1 | i | i | -0.02 | -9 | i | i | . | . | .
C#CCOCCOCCOCCNc1nc(N2CCN(C(=O)[C@H](CCCCN)n3cc(CCCC)nn3)CC2)nc(N2CCN(C(=O)[C@H](CCCCN)n3cc(CCC(=O)O)nn3)CC2)n1 | i | . | . | . | . | . | . | . | .
Cn1c(O)c(N=Nc2ccccc2)c2ccccc21 | i | i | 1.6 | 1 | i | i | . | . | .
O=C(COc1ccc(Cl)cc1Br)Nc1ccccc1N1CCCC1 | i | i | 1.5 | -12 | i | i | . | . | .
CCOC(=O)NC(=O)CSc1nc(-c2ccc(C)c(C)c2)cn1-c1ccccc1 | i | i | -1.2 | -10 | -8.2* | i | 42%* | i | 36%*
Cc1cc(C(=O)Cn2nnc(-c3ccc(Cl)cc3)n2)c(C)n1-c1ccccc1 | i | i | -0.51 | -19 | i | i | i | i | i
O=C(NCCOc1ccc(Cl)cc1)c1ccc2ccccc2n1 | i | i | -0.02 | -10 | i | i | i | i | i
CCC/C=C1/CCCOC(C(=O)NCc2ccc(C)o2)(C(F)(F)F)C1 (stereo not drawn) | i | . | . | . | . | . | . | . | .
Cc1ccc(Cl)cc1N1CCN(CC(=O)NC2CCCc3ccccc32)CC1 (stereo not drawn) | i | i | 0.01 | -5 | i | i | i | i | i
O=C(COC(=O)c1c(F)cccc1F)Nc1ccc(N2CCCCC2)cc1 | i | . | . | . | . | . | . | . | .
Cc1ccc(C)c(NC(=O)COC(=O)c2cc(=O)c3ccccc3o2)c1 | i | . | . | . | . | . | . | . | .
O=C(COC(=O)c1cccc2ccccc12)Nc1cccnc1Cl | i | i | 0.56 | -4 | i | i | . | . | .
COc1ccc(OC)c(C=Nc2ccccc2-c2nc3ccccc3[nH]2)c1 | i | i | -0.34 | -14 | -8.4* | i | 39%* | i | 28%*
CCOC(=O)C(Oc1ccc2c(-c3ccc(OC)cc3)cc(=O)oc2c1C)c1ccccc1 (stereo not drawn) | i | i | 1.4 | -5 | -11* | i | 50%* | i | 32%*
